Assay results: ChEMBL document CHEMBL1921735, “Antibacterial optimization of 4-aminothiazolyl analogues of the natural product GE2270 A: identification of the cycloalkylcarboxylic acids” (J Med Chem, 2011)
Converted amounts (≈) assume the structure as drawn. The source made the active and inactive calls.

Columns and labels:
Staphylococcus aureus [1] = test: Antibacterial activity against Staphylococcus aureus ATCC 49951 infected in CD1 mouse assessed as protection against bacterial infection administered 5 hrs post infection measured on day 5; assay type: functional
Outline: (§1)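 Mouse lethal systemic infection: ip injection of 1 × 10^8 cfu/mouse (10−100× minimal lethal dose), E. faecalis in 50% sterile rat fecal extract, S. aureus in 0.9% NaCl. Therapy by tail-vein bolus at several doses, six mice per group. Started immediately for E. faecalis; at 1 and 5 h post-inoculation for S. aureus.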

Enterococcus faecium = test: Antibacterial activity against Enterococcus faecium 7130724 by CLSI M07-A8 method; assay type: functional
Outline: (§2)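 Broth microdilution MIC run per CLSI M07-A8 (2009).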

Enterococcus faecalis [2] = test: Antibacterial activity against Enterococcus faecalis isolate NB04025 infected in CD1 mouse assessed as protection against bacterial infection administered immediately after infection measured on day 5; assay type: functional; details: isolate NB04025, 120 h; outline: as §1
Streptococcus pyogenes = test: Antibacterial activity against Streptococcus pyogenes ATCC BAA-595 by CLSI M07-A8 method; assay type: functional; outline: as §2
Streptococcus pneumoniae = test: Antibacterial activity against Streptococcus pneumoniae by CLSI M07-A8 method; assay type: functional, organism-based; outline: as §2
Enterococcus faecalis [3] = test: Antibacterial activity against Enterococcus faecalis ATCC 29212 by CLSI M07-A8 method; assay type: functional; outline: as §2
Staphylococcus aureus [4] = test: Antibacterial activity against methicillin-resistant Staphylococcus aureus isolate A4.018 by CLSI M07-A8 method; assay type: functional
Staphylococcus aureus [5] = test: Antibacterial activity against GE2270-A-resistant Staphylococcus aureus harboring tufA G258D mutant gene by CLSI M07-A8 method; assay type: functional

SMILES	ED50 (Staphylococcus aureus [1]) [mg/kg]	MIC (Enterococcus faecium) [mg/L]	ED50 (Enterococcus faecalis [2]) [mg/kg]	MIC (Streptococcus pyogenes) [mg/L]	Activity (Streptococcus pneumoniae)	MIC (Enterococcus faecalis [3]) [mg/L]	MIC (Staphylococcus aureus [4]) [mg/L]	Activity (Staphylococcus aureus [5])	MIC (Staphylococcus aureus [5]) [mg/L]
CNC(=O)C[C@@H]1NC(=O)c2csc(n2)-c2ccc(-c3nc(NC(=O)c4cnc(C(=O)O)cn4)cs3)nc2-c2csc(n2)-c2csc(n2)[C@H]([C@@H](O)c2ccccc2)NC(=O)CNC(=O)c2nc(sc2COC)[C@H](C(C)C)NC(=O)c2nc1sc2C	13.9	0.25 (≈ 0.201 µM)	2.2	8 (≈ 6.42 µM)	Active	0.25 (≈ 0.201 µM)	0.5 (≈ 0.401 µM)		
CNC(=O)C[C@@H]1NC(=O)c2csc(n2)-c2ccc(-c3nc(NC(=O)O[C@H]4CC[C@H](N)CC4)cs3)nc2-c2csc(n2)-c2csc(n2)[C@H]([C@@H](O)c2ccccc2)NC(=O)CNC(=O)c2nc(sc2COC)[C@H](C(C)C)NC(=O)c2nc1sc2C	19.3	0.5 (≈ 0.404 µM)	< 3.3	8 (≈ 6.46 µM)	Active	0.5 (≈ 0.404 µM)	1 (≈ 0.808 µM)	inactive	
CNC(=O)C[C@@H]1NC(=O)c2csc(n2)-c2ccc(-c3nc(NC(=O)OCCCCN)cs3)nc2-c2csc(n2)-c2csc(n2)[C@H]([C@@H](O)c2ccccc2)NC(=O)CNC(=O)c2nc(sc2COC)[C@H](C(C)C)NC(=O)c2nc1sc2C	6.48	1 (≈ 0.825 µM)		8 (≈ 6.6 µM)	Active	0.5 (≈ 0.413 µM)	1 (≈ 0.825 µM)	inactive	
CNC(=O)C[C@@H]1NC(=O)c2csc(n2)-c2ccc(-c3nc(NC(=O)OCCCC(=O)O)cs3)nc2-c2csc(n2)-c2csc(n2)[C@H]([C@@H](O)c2ccccc2)NC(=O)CNC(=O)c2nc(sc2COC)[C@H](C(C)C)NC(=O)c2nc1sc2C	5.4	0.06 (≈ 0.0489 µM)	3.1	1 (≈ 0.815 µM)	Active	0.03 (≈ 0.0245 µM)	0.06 (≈ 0.0489 µM)	inactive	
CNC(=O)C[C@@H]1NC(=O)c2csc(n2)-c2ccc(-c3nc(NC(=O)c4ccc(C(=O)O)cn4)cs3)nc2-c2csc(n2)-c2csc(n2)[C@H]([C@@H](O)c2ccccc2)NC(=O)CNC(=O)c2nc(sc2COC)[C@H](C(C)C)NC(=O)c2nc1sc2C	4.4	< 0.06	0.8	4 (≈ 3.21 µM)	Active	0.125 (≈ 0.1 µM)	0.25 (≈ 0.201 µM)		
CNC(=O)C[C@@H]1NC(=O)c2csc(n2)-c2ccc(-c3nc(NC(=O)CC[C@H](N)C(=O)O)cs3)nc2-c2csc(n2)-c2csc(n2)[C@H]([C@@H](O)c2ccccc2)NC(=O)CNC(=O)c2nc(sc2COC)[C@H](C(C)C)NC(=O)c2nc1sc2C		> 32		> 32	Active	> 32	> 32	inactive	
CNC(=O)C[C@@H]1NC(=O)c2csc(n2)-c2ccc(-c3nc(NC(=O)C(C)(C)CCCC(C)(C)C(=O)O)cs3)nc2-c2csc(n2)-c2csc(n2)[C@H]([C@@H](O)c2ccccc2)NC(=O)CNC(=O)c2nc(sc2COC)[C@H](C(C)C)NC(=O)c2nc1sc2C		1 (≈ 0.772 µM)		> 32	Active	1 (≈ 0.772 µM)	4 (≈ 3.09 µM)	inactive	
CNC(=O)C[C@@H]1NC(=O)c2csc(n2)-c2ccc(-c3nc(NC(=O)O[C@H]4C[C@@H](C(=O)O)C4)cs3)nc2-c2csc(n2)-c2csc(n2)[C@H]([C@@H](O)c2ccccc2)NC(=O)CNC(=O)c2nc(sc2COC)[C@H](C(C)C)NC(=O)c2nc1sc2C	2.9	0.03 (≈ 0.0242 µM)	1	1 (≈ 0.807 µM)	Active	0.06 (≈ 0.0484 µM)	0.06 (≈ 0.0484 µM)		
CNC(=O)C[C@@H]1NC(=O)c2csc(n2)-c2ccc(-c3nc(NC(=O)CC(=O)O)cs3)nc2-c2csc(n2)-c2csc(n2)[C@H]([C@@H](O)c2ccccc2)NC(=O)CNC(=O)c2nc(sc2COC)[C@H](C(C)C)NC(=O)c2nc1sc2C		2 (≈ 1.69 µM)		8 (≈ 6.77 µM)	Active	1 (≈ 0.846 µM)	1 (≈ 0.846 µM)	inactive	
CNC(=O)C[C@@H]1NC(=O)c2csc(n2)-c2ccc(-c3nc(NC(=O)/C=C\C(=O)O)cs3)nc2-c2csc(n2)-c2csc(n2)[C@H]([C@@H](O)c2ccccc2)NC(=O)CNC(=O)c2nc(sc2COC)[C@H](C(C)C)NC(=O)c2nc1sc2C		2 (≈ 1.67 µM)		16 (≈ 13.4 µM)	Active	1 (≈ 0.837 µM)	1 (≈ 0.837 µM)	inactive	
CNC(=O)C[C@@H]1NC(=O)c2csc(n2)-c2ccc(-c3nc(NC(=O)OCCN)cs3)nc2-c2csc(n2)-c2csc(n2)[C@H]([C@@H](O)c2ccccc2)NC(=O)CNC(=O)c2nc(sc2COC)[C@H](C(C)C)NC(=O)c2nc1sc2C		1 (≈ 0.845 µM)		16 (≈ 13.5 µM)	Active	1 (≈ 0.845 µM)	1 (≈ 0.845 µM)	inactive	
CNC(=O)C[C@@H]1NC(=O)c2csc(n2)-c2ccc(-c3nc(NC(=O)[C@H](CN)CCC(=O)O)cs3)nc2-c2csc(n2)-c2csc(n2)[C@H]([C@@H](O)c2ccccc2)NC(=O)CNC(=O)c2nc(sc2COC)[C@H](C(C)C)NC(=O)c2nc1sc2C	9.5	1 (≈ 0.807 µM)	> 60	> 32	Active	0.5 (≈ 0.403 µM)	1 (≈ 0.807 µM)	inactive	
CNC(=O)C[C@@H]1NC(=O)c2csc(n2)-c2ccc(-c3nc(NC(C)=O)cs3)nc2-c2csc(n2)-c2csc(n2)[C@H]([C@@H](O)c2ccccc2)NC(=O)CNC(=O)c2nc(sc2COC)[C@H](C(C)C)NC(=O)c2nc1sc2C		1 (≈ 0.878 µM)		> 32	Active	1 (≈ 0.878 µM)	2 (≈ 1.76 µM)		> 32
CNC(=O)C[C@@H]1NC(=O)c2csc(n2)-c2ccc(-c3nc(NC(=O)[C@H](C)CCC(=O)O)cs3)nc2-c2csc(n2)-c2csc(n2)[C@H]([C@@H](O)c2ccccc2)NC(=O)CNC(=O)c2nc(sc2COC)[C@H](C(C)C)NC(=O)c2nc1sc2C	10.6	0.5 (≈ 0.408 µM)	11.1	4 (≈ 3.27 µM)	Active	0.25 (≈ 0.204 µM)	0.25 (≈ 0.204 µM)	inactive	
CNC(=O)C[C@@H]1NC(=O)c2csc(n2)-c2ccc(-c3nc(NC(=O)OCC(C)(C)N)cs3)nc2-c2csc(n2)-c2csc(n2)[C@H]([C@@H](O)c2ccccc2)NC(=O)CNC(=O)c2nc(sc2COC)[C@H](C(C)C)NC(=O)c2nc1sc2C		1 (≈ 0.825 µM)		8 (≈ 6.6 µM)	Active	1 (≈ 0.825 µM)	2 (≈ 1.65 µM)	inactive	
CNC(=O)C[C@@H]1NC(=O)c2csc(n2)-c2ccc(-c3nc(NC(=O)CCC(=O)O)cs3)nc2-c2csc(n2)-c2csc(n2)[C@H]([C@@H](O)c2ccccc2)NC(=O)CNC(=O)c2nc(sc2COC)[C@H](C(C)C)NC(=O)c2nc1sc2C		0.5 (≈ 0.418 µM)		4 (≈ 3.34 µM)	Active	0.25 (≈ 0.209 µM)	0.25 (≈ 0.209 µM)	inactive	
CNC(=O)C[C@@H]1NC(=O)c2csc(n2)-c2ccc(-c3nc(-n4cnc(C(=O)O)c4)cs3)nc2-c2csc(n2)-c2csc(n2)[C@H]([C@@H](O)c2ccccc2)NC(=O)CNC(=O)c2nc(sc2COC)[C@H](C(C)C)NC(=O)c2nc1sc2C		> 32		> 32	Active	4 (≈ 3.36 µM)	4 (≈ 3.36 µM)		> 32
